By Emax is commonly meant the size of the effect at its maximum, as opposed to the concentration needed. Usually EC50 stands for the midpoint of the concentration-response curve. A word on the Ki: it is a measure of affinity in units of concentration, obtained from inhibition or displacement. A high value points to weaker binding. What is called IC50 is the point on the concentration scale where inhibition reaches its midpoint.

In experiment [1] the target is T1, Delta-type opioid receptor (Homo sapiens, UniProt P41143). Description: Activity at human delta opioid receptor expressed in CHO cells by [35S]GTP-gamma-S binding assay. Type of experiment: functional, cell-based. Conditions: for Log IC50: cho. In a few lines: (§1)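 Receptors expressed in CHO cells; agonist-stimulated GTP-γ-S binding reported as net total bound/basal binding × 100. Log EC50 from nonlinear regression of at least two independent experiments.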

In experiment [2] the target is Mu-type opioid receptor (Rattus norvegicus) (UniProt P33535). Put plainly: (§2) Activity at rat mu opioid receptor expressed in CHO cells by [35S]GTPgammaS binding assay. Type of experiment: functional, cell-based. A digest of the protocol:
as §1
In general terms: Binding of GTPγS marks nucleotide exchange on a G protein.

In experiment [3] the target is T2, Mu-type opioid receptor (Rattus norvegicus, UniProt P33535). The description is as §2. It counts as functional, cell-based. A digest of the protocol: as §1
For experiment [4], the target named is T3, Gastrin/cholecystokinin type B receptor (Homo sapiens, UniProt P32239).
T3 sequence (P32239 whole entry): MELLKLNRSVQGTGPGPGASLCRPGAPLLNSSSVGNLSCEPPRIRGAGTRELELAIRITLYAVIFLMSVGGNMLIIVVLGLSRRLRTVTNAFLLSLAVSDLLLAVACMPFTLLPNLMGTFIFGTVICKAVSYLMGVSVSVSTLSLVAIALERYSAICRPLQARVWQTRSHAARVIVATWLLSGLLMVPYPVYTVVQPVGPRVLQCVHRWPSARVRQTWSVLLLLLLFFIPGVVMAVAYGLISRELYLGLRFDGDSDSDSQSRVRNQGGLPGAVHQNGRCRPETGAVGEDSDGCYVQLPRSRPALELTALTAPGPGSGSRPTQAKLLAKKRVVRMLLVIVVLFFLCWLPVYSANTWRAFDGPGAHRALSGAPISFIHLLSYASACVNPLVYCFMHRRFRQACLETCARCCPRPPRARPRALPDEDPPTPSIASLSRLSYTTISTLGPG
Put plainly: Activity at human CCK2 receptor expressed in HEK293 cells assessed as level of [3H]inositol produced relative to control. It counts as functional, cell-based.

For experiment [5], the target named is T3, Gastrin/cholecystokinin type B receptor. Description: Displacement of [125I]CCK8-SO3 from human CCK2 receptor expressed in HEK293 cells. It counts as cell-based. On the technique in general: Loss of bound radioactivity is the signal in a displacement assay; it reports binding, not function.
In experiment [6] the target is T1, Delta-type opioid receptor. Description: Displacement of [3H]DPDPE from human delta opioid receptor expressed in HN9.10 cells. Type of experiment: cell-based.
In experiment [7] the target is Mu-type opioid receptor (Cavia porcellus, UniProt P97266). Description: Activity at mu opioid receptor assessed as contraction of electrically-stimulated Hartley guinea pig ileum. Type of experiment: functional, tissue-based. A digest of the protocol:
(§3)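 Electrically stimulated isolated tissue; value is concentration giving 50% inhibition of muscle contraction.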

The target of experiment [8] is T2, Mu-type opioid receptor. Put plainly: Displacement of [3H]DAMGO from rat mu opioid receptor expressed in HN9.10 cells. It counts as cell-based.
Experiment [9] deals with Delta-type opioid receptor (Mus musculus, UniProt P32300). Put plainly: Activity at delta opioid receptor in ICR mouse by MVD assay. It counts as functional, tissue-based. In a few lines:
as §3

For experiment [10], the target named is T4, Cholecystokinin receptor type A (Homo sapiens, UniProt P32238).
T4 sequence (P32238 whole entry): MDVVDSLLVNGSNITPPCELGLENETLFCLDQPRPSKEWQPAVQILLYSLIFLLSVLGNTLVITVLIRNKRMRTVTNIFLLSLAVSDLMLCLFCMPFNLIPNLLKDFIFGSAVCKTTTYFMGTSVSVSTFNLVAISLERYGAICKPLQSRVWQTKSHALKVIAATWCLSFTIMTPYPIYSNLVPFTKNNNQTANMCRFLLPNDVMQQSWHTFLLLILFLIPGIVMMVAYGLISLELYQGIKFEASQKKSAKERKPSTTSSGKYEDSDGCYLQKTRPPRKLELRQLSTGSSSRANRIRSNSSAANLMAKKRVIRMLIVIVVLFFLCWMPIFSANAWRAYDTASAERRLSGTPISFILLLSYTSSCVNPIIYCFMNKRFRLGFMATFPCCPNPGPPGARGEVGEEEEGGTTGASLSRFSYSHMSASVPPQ
Put plainly: Displacement of [125I]CCK8-SO3 from human CCK1 receptor expressed in HEK293 cells. Type of experiment: cell-based.

A value given as a limit tells only on which side of the number the result lay.

T1 sequence (P41143 whole entry): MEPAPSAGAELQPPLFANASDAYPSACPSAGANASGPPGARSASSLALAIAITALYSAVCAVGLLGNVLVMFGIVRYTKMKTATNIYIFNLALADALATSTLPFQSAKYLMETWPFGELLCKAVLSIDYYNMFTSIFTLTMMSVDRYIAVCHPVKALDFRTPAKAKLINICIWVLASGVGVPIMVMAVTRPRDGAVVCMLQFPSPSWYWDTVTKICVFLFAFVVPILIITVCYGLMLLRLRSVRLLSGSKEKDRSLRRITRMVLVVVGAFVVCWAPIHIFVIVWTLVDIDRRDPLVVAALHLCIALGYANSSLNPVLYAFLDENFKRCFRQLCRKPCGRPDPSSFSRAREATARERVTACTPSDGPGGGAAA
Sequence of Mu-type opioid receptor (Rattus norvegicus) (P33535 whole entry): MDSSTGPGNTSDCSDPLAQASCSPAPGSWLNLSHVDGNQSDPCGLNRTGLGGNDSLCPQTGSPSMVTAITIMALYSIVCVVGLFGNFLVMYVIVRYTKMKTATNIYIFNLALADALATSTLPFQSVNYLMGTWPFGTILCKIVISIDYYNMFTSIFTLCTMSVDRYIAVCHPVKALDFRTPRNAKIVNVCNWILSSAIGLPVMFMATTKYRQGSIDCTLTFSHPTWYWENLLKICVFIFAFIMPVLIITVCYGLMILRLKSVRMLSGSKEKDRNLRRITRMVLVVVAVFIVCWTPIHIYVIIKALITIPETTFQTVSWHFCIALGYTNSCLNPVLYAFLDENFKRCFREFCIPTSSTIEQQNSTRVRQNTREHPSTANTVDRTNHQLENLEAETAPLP
T2 sequence (P33535 whole entry): as above
Sequence of Delta-type opioid receptor (Mus musculus, UniProt P32300) (P32300 whole entry): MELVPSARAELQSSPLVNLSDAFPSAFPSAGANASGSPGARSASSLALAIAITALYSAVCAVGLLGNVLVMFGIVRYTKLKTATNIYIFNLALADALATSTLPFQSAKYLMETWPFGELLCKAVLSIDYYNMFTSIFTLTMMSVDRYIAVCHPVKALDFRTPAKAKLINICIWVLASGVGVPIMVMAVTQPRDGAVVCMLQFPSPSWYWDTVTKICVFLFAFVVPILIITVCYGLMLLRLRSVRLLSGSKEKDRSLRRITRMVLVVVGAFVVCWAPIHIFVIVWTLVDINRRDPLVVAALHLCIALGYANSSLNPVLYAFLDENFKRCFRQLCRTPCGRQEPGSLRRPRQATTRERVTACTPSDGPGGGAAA
Sequence of Mu-type opioid receptor (Cavia porcellus, UniProt P97266) (P97266 whole entry): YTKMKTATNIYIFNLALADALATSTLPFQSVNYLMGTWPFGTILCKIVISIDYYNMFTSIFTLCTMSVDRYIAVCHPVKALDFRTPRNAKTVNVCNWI

Consider `CCCC[C@H](NC(=O)[C@@H](Cc1cc2ccccc2[nH]1)NC(=O)OC(C)(C)C)C(=O)N[C@@H](CC(=O)O)C(=O)N[C@@H](Cc1ccccc1)C(=O)NNC(=O)[C@H](Cc1ccccc1)NC(=O)CNC(=O)[C@@H](C)NC(=O)[C@@H](N)Cc1ccc(O)cc1`, for which the maximal response (Emax) in experiment [1] came out at 100%; in experiment [2] it was 170%.
For the compound `CCCC[C@H](NC(=O)[C@@H](Cc1c[nH]c2ccccc12)NC(=O)OC(C)(C)C)C(=O)N[C@@H](CC(=O)O)C(=O)N[C@@H](Cc1ccccc1)C(=O)NNC(=O)[C@H](Cc1ccccc1)NC(=O)CNC(=O)[C@@H](C)NC(=O)[C@@H](N)Cc1ccc(O)cc1`, the “Log IC50” value in [1] is on record as -7.13; on Mu-type opioid receptor [3] (cho), -6.69; in experiment [4], -7.8. Further, the 50% effective concentration (EC50) in [4] amounted to 16 nM.
Take `CCCC[C@@H](NC(=O)[C@H](Cc1cc2ccccc2[nH]1)NC(=O)OC(C)(C)C)C(=O)N[C@H](CC(=O)O)C(=O)N[C@H](Cc1ccccc1)C(=O)NNC(=O)[C@H](Cc1ccccc1)NC(=O)CNC(=O)[C@@H](C)NC(=O)[C@@H](N)Cc1ccc(O)cc1`: the inhibitory constant (Ki) is above 10000 nM in experiment [5], 6.9 nM in experiment [6], 34 nM on Mu-type opioid receptor [8] and 8300 nM in experiment [10]. In addition, the values for the 50% effective concentration (EC50) (in [1]; at Mu-type opioid receptor [3]) were 8.4 nM and 1.3 nM, respectively. Besides, the Emax in experiment [1] turned out to be 93%; in experiment [2] it was 106%. Moreover, the IC50 in experiment [1] was 8.32 nM; in [6], 16.2 nM; on Mu-type opioid receptor [7], 210 nM; on Mu-type opioid receptor [8], 79.4 nM; in [9], 31 nM. This compound also displayed a log EC50 on Mu-type opioid receptor [3] of -8.9.
As for `CCCC[C@H](NC(=O)[C@H](N)Cc1cc2ccccc2[nH]1)C(=O)N[C@@H](CC(=O)O)C(=O)N[C@@H](Cc1ccccc1)C(=O)NNC(=O)[C@H](Cc1ccccc1)NC(=O)CNC(=O)[C@@H](C)NC(=O)[C@@H](N)Cc1ccc(O)cc1`, the figures for the maximal effect (Emax) in [1] and in experiment [2] were 64% and 82%, respectively.
With `CCCC[C@H](NC(=O)[C@H](N)Cc1c[nH]c2ccccc12)C(=O)N[C@@H](CC(=O)O)C(=O)N[C@@H](Cc1ccccc1)C(=O)NNC(=O)[C@H](Cc1ccccc1)NC(=O)CNC(=O)[C@@H](C)NC(=O)[C@@H](N)Cc1ccc(O)cc1`, the “Log IC50” value is on record as -8.02 in experiment [1], -8.02 on Mu-type opioid receptor [3] (cho) and -8.34 in experiment [4]. For the same compound, the values for the EC50 (at Mu-type opioid receptor [3] (cho); in experiment [4]) were 96 nM and 4.6 nM, respectively. This compound also registered a Ki at Mu-type opioid receptor [8] of 0.5 nM.
Consider `CCCC[C@@H](NC(=O)[C@@H](CC(=O)O)NC(=O)[C@@H](Cc1ccccc1)NC(=O)OC(C)(C)C)C(=O)N[C@@H](Cc1cc2ccccc2[nH]1)C(=O)NNC(=O)[C@H](Cc1ccccc1)NC(=O)CNC(=O)[C@@H](C)NC(=O)[C@@H](N)Cc1ccc(O)cc1`, for which the IC50 is 1100 nM in [5]; 12.3 nM in experiment [1]; 9.12 nM in [6]; 530 nM on Mu-type opioid receptor [7]; 132 nM on Mu-type opioid receptor [8]; 18 nM in experiment [9]. The IC50 in experiment [10] was 132 nM. The Ki in [5] is 1100 nM; in experiment [6], 3.9 nM; on Mu-type opioid receptor [8] it was 56 nM; in experiment [10], 130 nM. This compound registered an EC50 in [1] of 13 nM. In addition, the figures for the Emax in experiment [1] and in [2] were 99% and 71%, respectively. Also, the log EC50 at Mu-type opioid receptor [3] was -6.76.

The values above are taken from ChEMBL document CHEMBL1139226, “Partial retro-inverso, retro, and inverso modifications of hydrazide linked bifunctional peptides for opioid and cholecystokinin (CCK) receptors” (J Med Chem, 2007).
